From ChEMBL document CHEMBL3124924, “Bifunctional ethyl 2-amino-4-methylthiazole-5-carboxylate derivatives: synthesis and in vitro biological evaluation as antimicrobial and anticancer agents” (2014) come the findings set out here.

Molecules are shown by their SMILES. Values after ≈ are worked out from the molar mass of the structure shown. Active and inactive are the calls of the source. Some results are limits rather than exact numbers.

Assay [1] concerns Candida albicans. The assay can be described thus: Antifungal activity against Candida albicans ATCC 10231 assessed as growth inhibition at 1 mg/mL after 48 hrs by agar-cup diffusion method. The format is functional. The settings on record: ATCC 10231, 48 h, read-out: DIZ. In a few lines: (§1)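 Agar-cup diffusion: 1 mL of 6 h broth culture seeded per 100 mL molten sterile agar at 45 °C and poured into plates. 8 mm cups cut, each filled with 0.1 mL of 1 mg/mL test solution. Incubated 37 °C for 24 h, 48 h for C. albicans. DMSO control per organism. Inhibition zone diameter in mm, mean of three measurements.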

Assay [2] deals with Escherichia coli. The assay can be described thus: Antibacterial activity against Escherichia coli ATCC 25922 assessed as growth inhibition at 1 mg/mL after 24 hrs by agar-cup diffusion method. The class given is functional. The settings on record: ATCC 25922, 24 h, read-out: DIZ. The essentials: as §1
Assay [3] has as its system Bacillus spizizenii. The assay can be described thus: Antibacterial activity against Bacillus subtilis ATCC 6633 assessed as growth inhibition at 1 mg/mL after 24 hrs by agar-cup diffusion method. The format is functional. The settings on record: ATCC 6633, 24 h, read-out: DIZ. In a few lines: as §1
A further assay has as its system Aspergillus niger. The assay can be described thus: Antifungal activity against Aspergillus niger assessed as growth inhibition at 1 mg/mL after 24 hrs by agar-cup diffusion method. The class given is functional, organism-based. The essentials:
as §1

Assay [4] has as its system Candida albicans. The assay can be described thus: Fungicidal activity against Candida albicans ATCC 10231 after 18 hrs. The class given is functional. The conditions noted are these: ATCC 10231, 18 h. The essentials:
(§2)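 Continuation of the broth-dilution MIC test. A loopful from each tube without visible growth spread on a quarter of a Mueller-Hinton agar plate and incubated 18 h. Lowest concentration giving no growth on subculture taken as the MBC.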

In assay [5] the test system is Candida albicans. Description: Antifungal activity against Candida albicans ATCC 10231 assessed as growth inhibition after 48 hrs by two-fold serial dilution assay. The class given is functional. The settings on record: ATCC 10231, 48 h. In a few lines:
(§3)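 Twofold serial broth dilution run on compounds giving inhibition zones of 13 mm or more. Organisms pre-grown in suitable broth at 37 °C, 24 h for bacteria and 48 h for fungi. Dilution series 200, 100, 50, 25, 12.5, 6.25. Each 5 mL tube inoculated with 0.1 mL and incubated 37 °C for 48 h. Tubes scored for presence or absence of growth.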

In assay [6] the test system is Pseudomonas aeruginosa. The assay can be described thus: Bactericidal activity against Pseudomonas aeruginosa ATCC 27853 after 18 hrs. The class given is functional. The settings on record: ATCC 27853, 18 h. The essentials:
as §2

The subject of assay [7] is Pseudomonas aeruginosa. Description: Antibacterial activity against Pseudomonas aeruginosa ATCC 27853 assessed as growth inhibition after 48 hrs by two-fold serial dilution assay. The format is functional. The settings on record: ATCC 27853, 48 h. In a few lines: as §3
Assay [8] concerns Escherichia coli. The assay can be described thus: Bactericidal activity against Escherichia coli ATCC 25922 after 18 hrs. The class given is functional. The conditions noted are these: ATCC 25922, 18 h. In a few lines: as §2
Assay [9] deals with Escherichia coli. Description: Antibacterial activity against Escherichia coli ATCC 25922 assessed as growth inhibition after 48 hrs by two-fold serial dilution assay. The conditions noted are these: ATCC 25922, 48 h. The class given is functional. The essentials: as §3
Assay [10] deals with Bacillus spizizenii. The assay can be described thus: Bactericidal activity against Bacillus subtilis ATCC 6633 after 18 hrs. The format is functional. The settings on record: ATCC 6633, 18 h. In a few lines: as §2
For assay [11], the system named is Bacillus spizizenii. The assay can be described thus: Antibacterial activity against Bacillus subtilis ATCC 6633 assessed as growth inhibition after 48 hrs by two-fold serial dilution assay. The conditions noted are these: ATCC 6633, 48 h. The format is functional. The essentials:
as §3

In assay [12] the test system is Staphylococcus aureus. Description: Bactericidal activity against Staphylococcus aureus ATCC 6538 after 18 hrs. The format is functional. The settings on record: ATCC 6538, 18 h. The essentials:
as §2

In assay [13] the test system is Staphylococcus aureus. The assay can be described thus: Antibacterial activity against Staphylococcus aureus ATCC 6538 assessed as growth inhibition after 48 hrs by two-fold serial dilution assay. The format is functional. The settings on record: ATCC 6538, 48 h. In a few lines:
as §3

Assay [14] has as its system Staphylococcus aureus. The assay can be described thus: Antibacterial activity against Staphylococcus aureus ATCC 6538 assessed as growth inhibition at 1 mg/mL after 24 hrs by agar-cup diffusion method. The format is functional. The settings on record: ATCC 6538, 24 h, read-out: DIZ. The essentials: as §1
The test system of assay [15] is Pseudomonas aeruginosa. The assay can be described thus: Antibacterial activity against Pseudomonas aeruginosa ATCC 27853 assessed as growth inhibition at 1 mg/mL after 24 hrs by agar-cup diffusion method. The class given is functional. The settings on record: ATCC 27853, 24 h, read-out: DIZ. In a few lines:
as §1

`Cc1ccc(NC(=S)Nc2nc(C)c(C(=O)NN)s2)cc1`: the zone of inhibition at 1000 µg/mL in the assay on Candida albicans [1], in the assay on Escherichia coli [2], in the assay with Bacillus spizizenii [3], in the assay with Staphylococcus aureus [14] and with Pseudomonas aeruginosa [15] was > 13 mm in each case. The “growth inhibition (GI)” value in the assay on Aspergillus niger was “inactive”. The same molecule showed an MFC against Candida albicans [4] of 100 µg/mL (≈ 311 µM). Also, the MIC in the assay with Candida albicans [5] was determined as 100 µg/mL (≈ 311 µM); in the assay with Pseudomonas aeruginosa [7], 50 µg/mL (≈ 156 µM); in the assay with Escherichia coli [9], 100 µg/mL (≈ 311 µM); with Bacillus spizizenii [11], 50 µg/mL (≈ 156 µM); with Staphylococcus aureus [13], 25 µg/mL (≈ 77.8 µM). The MBC against Pseudomonas aeruginosa [6] was 100 µg/mL (≈ 311 µM); in the assay on Escherichia coli [8], 100 µg/mL (≈ 311 µM); against Bacillus spizizenii [10], 50 µg/mL (≈ 156 µM); in the assay with Staphylococcus aureus [12], 25 µg/mL (≈ 77.8 µM).
In the case of `CCOC(=O)c1sc(NC(=S)Nc2ccc(F)cc2)nc1C`, the zone of inhibition at 1000 µg/mL with Candida albicans [1], in the assay on Escherichia coli [2], in the assay on Bacillus spizizenii [3], in the assay with Staphylococcus aureus [14] and in the assay with Pseudomonas aeruginosa [15] was > 13 mm each time. The “growth inhibition (GI)” value in the assay with Aspergillus niger was “inactive”. This molecule also came in with an MFC in the assay on Candida albicans [4] of 50 µg/mL (≈ 147 µM). The MIC came to 25 µg/mL (≈ 73.7 µM) with Candida albicans [5]; 100 µg/mL (≈ 295 µM) with Pseudomonas aeruginosa [7]; 25 µg/mL (≈ 73.7 µM) with Escherichia coli [9]; 25 µg/mL (≈ 73.7 µM) in the assay with Bacillus spizizenii [11]; 12.5 µg/mL (≈ 36.8 µM) in the assay with Staphylococcus aureus [13]. Also, the MBC against Pseudomonas aeruginosa [6] was found to be 100 µg/mL (≈ 295 µM); against Escherichia coli [8], 25 µg/mL (≈ 73.7 µM); in the assay with Bacillus spizizenii [10], 25 µg/mL (≈ 73.7 µM); against Staphylococcus aureus [12], 12.5 µg/mL (≈ 36.8 µM).
On to `CCOC(=O)c1sc(NC(=O)CN2CCOCC2)nc1C`, for which the zone of inhibition at 1000 µg/mL in the assay on Candida albicans [1], in the assay with Escherichia coli [2], in the assay on Bacillus spizizenii [3], in the assay on Staphylococcus aureus [14] and in the assay with Pseudomonas aeruginosa [15] was > 13 mm in each case. Also, the “growth inhibition (GI)” value in the assay with Aspergillus niger is “inactive”. The molecule further yielded an MFC against Candida albicans [4] of 100 µg/mL (≈ 319 µM). Moreover, the MIC stood at 100 µg/mL (≈ 319 µM) with Candida albicans [5], 100 µg/mL (≈ 319 µM) in the assay on Bacillus spizizenii [11] and 50 µg/mL (≈ 160 µM) in the assay with Staphylococcus aureus [13]. For the same molecule, the MBC in the assay with Bacillus spizizenii [10] is 100 µg/mL (≈ 319 µM); in the assay on Staphylococcus aureus [12], 50 µg/mL (≈ 160 µM).

As usually defined, the MFC is the smallest concentration meeting the test's criterion for killing the fungus. Low readings indicate greater fungicidal potency, high ones weaker fungicidal potency. For orientation: MIC means the lowest concentration that inhibits growth of the organism. Usually MBC stands for the lowest tested concentration that kills the bacteria rather than only halting them. Read a high MBC as less potent killing.
